For one data set, the target named is Gamma-secretase. Nature of the data set: Inhibition of gamma secretase in human H4 cells assessed as reduction in amyloid beta40 level by ELISA. The format is cell-based. In a few lines:
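Cells were plated and allowed to attach, then the medium was replaced with Ultraculture containing compound at 1% final DMSO. After overnight incubation, Aβ40 in the conditioned medium was measured by sandwich ELISA (C-terminal Aβ40-specific capture antibody, HRP-labelled N-terminal Aβ antibody for detection). IC50 values are means of two experiments, each with 12 concentrations; intra-assay variance was <10%.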
(ELISA stands for enzyme-linked immunosorbent assay.)

The subject of another data set is Mus musculus. Nature of the data set: Reduction in amyloid beta level in Tg2576 mouse brain at 200 umol/kg, po after 3 hrs. The format is functional. Also noted: scale not given: the % may be the effect or the level left. Put shortly: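 Tg2576 (βAPP-Swedish) transgenic mice received one oral dose of 200 μmol/kg. Brain Aβ was measured 3 h later and expressed as % reduction.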

A short description of data set [1]: Drug level in Tg2576 mouse plasma at 200 umol/kg, po after 3 hrs. The format is ADME, organism-based. As to conditions: read-out: Drug uptake. In a few lines:
(§1)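 Tg2576 (βAPP-Swedish) transgenic mice received one oral dose of 200 μmol/kg. Plasma and brain drug concentrations (nM) were measured 3 h after dosing and reported as mean ± error.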

A short description of data set [2]: Drug level in Tg2576 mouse brain at 200 umol/kg, po after 3 hrs. The format is ADME, organism-based. As to conditions: read-out: Drug uptake. In a few lines:
as §1

Activity calls are given as the source filed them. The rule behind the calls is not given here.

The term IC50 denotes the concentration that gives 50% inhibition. For the compound `C[C@H](CCOC(=O)NCCCn1ccnc1)N(c1cc(Cl)ccc1CO)S(=O)(=O)c1ccc(Cl)cc1`, the IC50 at Gamma-secretase came out at 7.7 nM.
Take `CCC(C)NC(=O)OC[C@@H](C)N(c1cc(Cl)ccc1CO)S(=O)(=O)c1ccc(Cl)cc1` (stereo partly drawn): the IC50 on Gamma-secretase was 15 nM.
With `C[C@H](CCCN(C)S(C)(=O)=O)N(c1cc(Cl)ccc1CO)S(=O)(=O)c1ccc(Cl)cc1`, in the data set with Mus musculus, the Activity is 27%.
`C[C@H](COC(=O)N1CCCC1)N(c1cc(Cl)ccc1CO)S(=O)(=O)c1ccc(Cl)cc1`: the IC50 on Gamma-secretase worked out at 1.8 nM.
The same measure, in the same setting: with `CC(C)N(CCCn1ccnc1)C(=O)OC[C@@H](C)N(c1cc(Cl)ccc1CO)S(=O)(=O)c1ccc(Cl)cc1` the figure was 19 nM.
In the case of `C[C@H](COC(=O)NCCCn1ccnc1)N(c1cc(Cl)ccc1F)S(=O)(=O)c1ccc(Cl)cc1`, the IC50 on Gamma-secretase turned out to be 0.66 nM.
Same read-out and setting: the same measure for `C[C@H](COC(=O)NC1CCCCC1)N(c1cc(Cl)ccc1CO)S(=O)(=O)c1ccc(Cl)cc1`: 5.6 nM.
Turning to `CCN(CCCn1ccnc1)C(=O)OC[C@@H](C)N(c1cc(Cl)ccc1CO)S(=O)(=O)c1ccc(Cl)cc1`, the Activity in the data set with Mus musculus was 15%. The IC50 on Gamma-secretase worked out at 0.06 nM. Further, the concentration at 3 h in data set [1] turned out to be 0.73 µM; in data set [2], 0.227 µM.
For the compound `CCN(CC)C(=O)OC[C@@H](C)N(c1cc(Cl)ccc1CO)S(=O)(=O)c1ccc(Cl)cc1`, on Gamma-secretase, the IC50 came out at 18 nM.
With `C[C@H](COC(=O)NCCCn1ccnc1)N(c1cc(Cl)ccc1Cl)S(=O)(=O)c1ccc(Cl)cc1`, the IC50 at Gamma-secretase was determined as 0.41 nM.
Still for that read-out and setting: the same measure for `C[C@H](COC(=O)NCCCn1ccnc1)N(c1cc(Cl)ccc1CO)S(=O)(=O)c1ccc(Cl)cc1`: 2.3 nM.
On the same count and under the same terms, the same measure for `CNC(=O)OC[C@@H](C)N(c1cc(Cl)ccc1CO)S(=O)(=O)c1ccc(Cl)cc1`: 15 nM.
Same read-out and setting: with `CCNC(=O)OC[C@@H](C)N(c1cc(Cl)ccc1CO)S(=O)(=O)c1ccc(Cl)cc1` the figure was 10 nM; with `C[C@H](COC(=O)NCCCn1ccnc1)N(c1cc(F)ccc1F)S(=O)(=O)c1ccc(Cl)cc1`, 1.2 nM; with `C[C@H](COC(=O)N(C)CCCn1ccnc1)N(c1cc(Cl)ccc1Cl)S(=O)(=O)c1ccc(Cl)cc1`, 0.48 nM.
With `C[C@H](CCOC(=O)NCCn1ccnc1)N(c1cc(Cl)ccc1CO)S(=O)(=O)c1ccc(Cl)cc1`, on Gamma-secretase, the IC50 amounted to 4 nM.
For `CC(C)NC(=O)OC[C@@H](C)N(c1cc(Cl)ccc1CO)S(=O)(=O)c1ccc(Cl)cc1`, at Gamma-secretase, the IC50 is 12 nM.
The same measure, in the same setting: with `CCCNC(=O)OC[C@@H](C)N(c1cc(Cl)ccc1CO)S(=O)(=O)c1ccc(Cl)cc1` the figure was 10 nM.
`C[C@H](CCCn1cnnn1)N(c1cc(Cl)ccc1CO)S(=O)(=O)c1ccc(Cl)cc1` yielded an Activity with Mus musculus of 41%.
Consider `C[C@H](COC(=O)NC(C)(C)C)N(c1cc(Cl)ccc1CO)S(=O)(=O)c1ccc(Cl)cc1`, for which, at Gamma-secretase, the IC50 was determined as 12 nM.
Regarding `C[C@H](COC(=O)N(CCCn1ccnc1)CC1CC1)N(c1cc(Cl)ccc1CO)S(=O)(=O)c1ccc(Cl)cc1`, the result with Mus musculus was inactive. For the same compound, the IC50 on Gamma-secretase came to 0.06 nM. For the same compound, the results for the concentration at 3 h in data set [1] and in data set [2] were 6.83 µM and 0.859 µM, respectively.
Regarding `C[C@H](COC(=O)NCCn1ccnc1)N(c1cc(Cl)ccc1CO)S(=O)(=O)c1ccc(Cl)cc1`, the IC50 on Gamma-secretase came out at 0.93 nM.
In the case of `CCN(CCCn1ccnc1)C(=O)OC[C@@H](C)N(c1cc(Cl)ccc1Cl)S(=O)(=O)c1ccc(Cl)cc1`, in the data set with Mus musculus, the Activity worked out at 50%. Also, the IC50 at Gamma-secretase worked out at 0.27 nM. Further, the values for the concentration at 3 h in data set [1] and in data set [2] were 98.9 µM and 41.2 µM, respectively.
Turning to `C[C@H](COC(=O)NCCCn1ncnn1)N(c1cc(Cl)ccc1CO)S(=O)(=O)c1ccc(Cl)cc1`, the IC50 at Gamma-secretase was determined as 2.1 nM.
